# Reference: ChEMBL document CHEMBL3860041, “Synthesis, biological evaluation and molecular modeling study of some new methoxylated 2-benzylthio-quinazoline-4(3H)-ones as nonclassical antifolates” (Bioorg Med Chem Lett, 2016)
# pIC50: −log10 of the molar value.
# Key:
# Cancer cell lines [1] = test: Potency index, ratio of 5-fluorouracil GI50 to compound GI50 for human ovarian cancer cells; format: functional
# In short: (§1)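 GI50 for each cell line came from NCI panel testing over a 5-log dose range, with 5-fluorouracil tested alongside as the reference drug. The index relates the 5-fluorouracil GI50 to the compound GI50 within each tumour subpanel.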
# [2] = Growth inhibition of human A549 cells at 10 uM after 48 hrs by SRB assay relative to control; format: functional; conditions: A549, 48 h, read-out: GI
# In short: (§2)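 NCI 60-cell-line panel, nine tumor subpanels; compounds tested at a single dose of 10 μM in the primary screen.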
# [3] = Growth inhibition of human prostate cancer cells after 48 hrs by SRB assay; format: functional; conditions: Cancer cell lines
# In short: (§3)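 Follow-up NCI panel testing over a 5-log dose range for each cell line. GI50, TGI and LC50 were monitored, with 5-fluorouracil run as the positive control. Values are grouped by tumour subpanel.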
# [4] = Growth inhibition of human M14 cells at 10 uM after 48 hrs by SRB assay relative to control; format: functional; conditions: M14, 48 h, read-out: GI; in short: as §2
# [5] = Growth inhibition of human MALME-3M cells at 10 uM after 48 hrs by SRB assay relative to control; format: functional; conditions: read-out: GI; in short: as §2
# [6] = Growth inhibition of human 786-0 cells at 10 uM after 48 hrs by SRB assay relative to control; format: functional; conditions: 786-0, 48 h, read-out: GI; in short: as §2
# [7] = Growth inhibition of human breast cancer cells after 48 hrs by SRB assay; format: functional; conditions: Cancer cell lines; in short: as §3
# [8] = Growth inhibition of human PC3 cells at 10 uM after 48 hrs by SRB assay relative to control; format: functional; conditions: PC-3, 48 h, read-out: GI; in short: as §2
# [9] = Growth inhibition of human Caki1 cells at 10 uM after 48 hrs by SRB assay relative to control; format: functional; conditions: CAKI-1, 48 h, read-out: GI; in short: as §2
# [10] = Growth inhibition of human OVCAR4 cells at 10 uM after 48 hrs by SRB assay relative to control; format: functional; conditions: OVCAR-4, 48 h, read-out: GI; in short: as §2
# [11] = Growth inhibition of human MCF7 cells at 10 uM after 48 hrs by SRB assay relative to control; format: functional; conditions: MCF7, 48 h, read-out: GI; in short: as §2
# [12] = Growth inhibition of human IGROV1 cells at 10 uM after 48 hrs by SRB assay relative to control; format: functional; conditions: IGROV-1, 48 h, read-out: GI; in short: as §2
# [13] = Growth inhibition of human LOXIMVI cells at 10 uM after 48 hrs by SRB assay relative to control; format: functional; conditions: LOX IMVI, read-out: GI; in short: as §2
# Cancer cell lines [14] = test: Potency index, ratio of 5-fluorouracil GI50 to compound GI50 for human non-small cell lung cancer cells; format: functional; in short: as §1
# [15] = Growth inhibition of human SW620 cells at 10 uM after 48 hrs by SRB assay relative to control; format: functional; conditions: SW-620, 48 h, read-out: GI
# In short: (§4)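 Primary screen across the full NCI 60 human tumour cell line panel, which covers nine tumour subpanels. A single dose of 10 μM was applied to each line, and growth was recorded for each cell line.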
# [16] = Growth inhibition of human SN12C cells at 10 uM after 48 hrs by SRB assay relative to control; format: functional; conditions: read-out: GI; in short: as §4
# [17] = Growth inhibition of human T47D cells at 10 uM after 48 hrs by SRB assay relative to control; format: functional; conditions: read-out: GI; in short: as §4
# [18] = Growth inhibition of human NCI-322M cells at 10 uM after 48 hrs by SRB assay relative to control; format: functional; conditions: read-out: GI; in short: as §2
# Cancer cell lines [19] = test: Potency index, ratio of 5-fluorouracil GI50 to compound GI50 for human CNS cancer cells; format: functional; in short: as §1
# Cancer cell lines [20] = test: Potency index, ratio of 5-fluorouracil GI50 to compound GI50 for human renal cancer cells; format: functional; in short: as §1
# [21] = Growth inhibition of human KM12 cells at 10 uM after 48 hrs by SRB assay relative to control; format: functional; conditions: KM12, 48 h, read-out: GI; in short: as §2
# Dihydrofolate reductase = biological target: T1, Dihydrofolate reductase (Bos taurus, UniProt P00376); test: Inhibition of bovine liver DHFR preincubated for 2 mins followed by addition of FH2 as substrate and NADPH
# T1 sequence (P00376 whole entry): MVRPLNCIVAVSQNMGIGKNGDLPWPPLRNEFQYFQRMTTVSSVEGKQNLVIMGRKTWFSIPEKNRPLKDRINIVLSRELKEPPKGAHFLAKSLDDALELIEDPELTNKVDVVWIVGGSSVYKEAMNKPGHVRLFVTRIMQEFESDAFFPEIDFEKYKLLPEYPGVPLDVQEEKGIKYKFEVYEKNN
# [22] = Growth inhibition of human UACC62 cells at 10 uM after 48 hrs by SRB assay relative to control; format: functional; conditions: UACC-62, 48 h, read-out: GI; in short: as §4
# [23] = Growth inhibition of human HCC2998 cells at 10 uM after 48 hrs by SRB assay relative to control; format: functional; conditions: HCC 2998, 48 h, read-out: GI; in short: as §2
# Melanoma cell = test: Potency index, ratio of 5-fluorouracil GI50 to compound GI50 for human melanoma cells; format: functional; in short: as §1
# [24] = Growth inhibition of human HT-29 cells at 10 uM after 48 hrs by SRB assay relative to control; format: functional; conditions: HT-29, 48 h, read-out: GI; in short: as §2
# [25] = Growth inhibition of human SK-MEL-5 cells at 10 uM after 48 hrs by SRB assay relative to control; format: functional; conditions: SK-MEL-5, 48 h, read-out: GI; in short: as §4
# [26] = Growth inhibition of human ACHN cells at 10 uM after 48 hrs by SRB assay relative to control; format: functional; conditions: read-out: GI; in short: as §2
# [27] = Growth inhibition of human Hs 578T cells at 10 uM after 48 hrs by SRB assay relative to control; format: functional; conditions: read-out: GI; in short: as §2
# [28] = Growth inhibition of human colon cancer cells after 48 hrs by SRB assay; format: functional; conditions: Cancer cell lines; in short: as §3
# [29] = Growth inhibition of human SKOV3 cells at 10 uM after 48 hrs by SRB assay relative to control; format: functional; conditions: SK-OV-3, 48 h, read-out: GI; in short: as §4
# [30] = Growth inhibition of human UO31 cells at 10 uM after 48 hrs by SRB assay relative to control; format: functional; conditions: UO-31, 48 h, read-out: GI; in short: as §4
# [31] = Growth inhibition of human NCI/ADR-RES cells at 10 uM after 48 hrs by SRB assay relative to control; format: functional; conditions: read-out: GI; in short: as §2
# [32] = Growth inhibition of human RXF393 cells at 10 uM after 48 hrs by SRB assay relative to control; format: functional; conditions: RXF 393, 48 h, read-out: GI; in short: as §2
# [33] = Growth inhibition of human SF539 cells at 10 uM after 48 hrs by SRB assay relative to control; format: functional; conditions: SF-539, 48 h, read-out: GI; in short: as §2
SMILES,RatioGI50 (Cancer cell lines [1]),inhibition of growth at 10 µM [2],GI50 [3],LC50 (concentration killing 50% of cells) [3],inhibition of growth at 10 µM [4],inhibition of growth at 10 µM [5],inhibition of growth at 10 µM [6],GI50 [7],LC50 [7],TGI [7],inhibition of growth at 10 µM [8],inhibition of growth at 10 µM [9],inhibition of growth at 10 µM [10],inhibition of growth at 10 µM [11],inhibition of growth at 10 µM [12],inhibition of growth at 10 µM [13],RatioGI50 (Cancer cell lines [14]),inhibition of growth at 10 µM [15],inhibition of growth at 10 µM [16],inhibition of growth at 10 µM [17],also measured
COc1cc(CSc2nc3ccc(C)cc3c(=O)n2Cc2ccccc2)cc(OC)c1OC,10,60%,2.9 µM,> 100 µM,64.4%,70%,53.2%,2.8 µM,> 100 µM,47.5 µM,54.1%,71.3%,46.9%,82%,75.7%,60.2%,10,74.2%,60%,65.9%,TGI [3]: 60.2 µM; inhibition of growth at 10 µM [18]: 53.8%; RatioGI50 (Cancer cell lines [19]): 10; RatioGI50 (Cancer cell lines [20]): 10; inhibition of growth at 10 µM [21]: 74.7%; pIC50 (Dihydrofolate reductase): 6.00; inhibition of growth at 10 µM [22]: 78.6%; inhibition of growth at 10 µM [23]: 57%; RatioGI50 (Melanoma cell): 10; inhibition of growth at 10 µM [24]: 89.5%; inhibition of growth at 10 µM [25]: 82.2%; inhibition of growth at 10 µM [26]: 53.3%; inhibition of growth at 10 µM [27]: 79.3%; GI50 [28]: 1.6 µM; LC50 [28]: 87.1 µM; TGI [28]: 76.1 µM; inhibition of growth at 10 µM [29]: 76.1%; inhibition of growth at 10 µM [30]: 68%; inhibition of growth at 10 µM [31]: 87.3%
COc1cc(CSc2nc3ccc(C)cc3c(=O)n2-c2ccccc2)cc(OC)c1OC,10,60.7%,3.4 µM,> 100 µM,82.8%,57.6%,62.4%,2.3 µM,> 100 µM,84.3 µM,51%,72.4%,42.8%,80.1%,66.8%,64%,10,70.3%,63%,71.8%,inhibition of growth at 10 µM [32]: 85.8%; inhibition of growth at 10 µM [18]: 52.6%; RatioGI50 (Cancer cell lines [19]): 10; RatioGI50 (Cancer cell lines [20]): 10; inhibition of growth at 10 µM [21]: 74.7%; pIC50 (Dihydrofolate reductase): 5.15; inhibition of growth at 10 µM [22]: 79.2%; inhibition of growth at 10 µM [33]: 96.5%; inhibition of growth at 10 µM [23]: 50.3%; RatioGI50 (Melanoma cell): 10; inhibition of growth at 10 µM [24]: 85.7%; inhibition of growth at 10 µM [25]: 80%; inhibition of growth at 10 µM [26]: 55.3%; inhibition of growth at 10 µM [27]: 71.8%; GI50 [28]: 1.3 µM; LC50 [28]: > 100 µM; TGI [28]: 86.3 µM; inhibition of growth at 10 µM [29]: 86.4%; inhibition of growth at 10 µM [30]: 75.9%; inhibition of growth at 10 µM [31]: 82.2%
